The target of data set [1] is T1, Corticotropin-releasing factor receptor 1 (Rattus norvegicus, UniProt P35353).
T1 sequence (P35353 whole entry): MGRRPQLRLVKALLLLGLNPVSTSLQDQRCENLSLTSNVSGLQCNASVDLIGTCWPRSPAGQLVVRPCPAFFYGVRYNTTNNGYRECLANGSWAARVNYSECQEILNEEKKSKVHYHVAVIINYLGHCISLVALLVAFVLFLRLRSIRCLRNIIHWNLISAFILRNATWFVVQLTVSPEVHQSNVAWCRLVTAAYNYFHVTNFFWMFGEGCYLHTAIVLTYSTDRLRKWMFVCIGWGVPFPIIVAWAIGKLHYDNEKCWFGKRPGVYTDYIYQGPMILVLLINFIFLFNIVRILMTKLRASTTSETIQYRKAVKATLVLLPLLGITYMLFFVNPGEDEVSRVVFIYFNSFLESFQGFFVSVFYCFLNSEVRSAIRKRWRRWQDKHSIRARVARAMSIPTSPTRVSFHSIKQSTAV
Kind of data set: Displacement of [125I]Tyr0-ovine CRF from CRF1 receptor in rat cortical membrane by gamma counting. Type of data set: cell membranes. In outline: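 Inhibition of 125I-Tyr0-ovine-CRF binding to rat cortical membranes measured across dilutions of test drug; IC50 derived by iterative curve fitting.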
For orientation: Loss of bound radioactivity is the signal in a displacement assay; it reports binding, not function.

The test system of data set [2] is Canis familiaris. Kind of data set: Ex vivo displacement of [125I]Tyr0-ovine CRF from CRF1 receptor in dog at 5 mg/kg, po measured in plasma after 2 hrs. The data set is classed as functional. The conditions noted are these: Canis lupus familiaris. The method, boiled down: (§1)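 Beagle dogs given 5 mg/kg po (free base), in Labrafil or Tween-80/0.5% methylcellulose 1:99; plasma drawn 2 and 10 h postdose, diluted 10-fold in binding buffer, and tested for inhibition of 125I-Tyr0-ovine-CRF binding to rat receptors; mean ± SD, n = 3.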

The test system of data set [3] is Canis familiaris. Kind of data set: Ex vivo displacement of [125I]Tyr0-ovine CRF from CRF1 receptor in dog at 5 mg/kg, po measured in plasma after 10 hrs. The data set is classed as functional. The note with it: Canis lupus familiaris. The method, boiled down: as §1
For data set [4], the target named is T2, Corticotropin-releasing factor receptor 1 (Homo sapiens, UniProt P34998).
T2 sequence (P34998 whole entry): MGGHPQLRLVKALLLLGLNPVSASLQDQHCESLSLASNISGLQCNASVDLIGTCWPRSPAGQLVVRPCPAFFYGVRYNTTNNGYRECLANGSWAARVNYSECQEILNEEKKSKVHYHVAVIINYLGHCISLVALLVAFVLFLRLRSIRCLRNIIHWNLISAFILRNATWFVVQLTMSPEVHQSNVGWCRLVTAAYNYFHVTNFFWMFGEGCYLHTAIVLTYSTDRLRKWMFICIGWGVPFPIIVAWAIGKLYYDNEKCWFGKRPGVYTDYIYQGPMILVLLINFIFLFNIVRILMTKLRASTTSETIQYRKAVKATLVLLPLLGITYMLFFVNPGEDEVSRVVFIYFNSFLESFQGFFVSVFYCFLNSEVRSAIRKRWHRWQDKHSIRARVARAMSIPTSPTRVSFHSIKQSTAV
Description: Binding affinity to CRF1 receptor in human IMR32 cells. The data set is classed as cell-based, IMR-32.

Data set [5] deals with T1, Corticotropin-releasing factor receptor 1. Kind of data set: Antagonist activity at CRF1 receptor in rat brain homogenates assessed as inhibition of CRF-stimulted cAMP production. Type of data set: functional, tissue-based. The method, boiled down: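 Rat cortical homogenate (0.8 mg original wet weight tissue) incubated 10 min at 37 °C in 100 mM Tris-HCl pH 7.4, 10 mM MgCl2, 0.4 mM EGTA, 0.1% BSA, 1 mM IBMX, creatine phosphate/phosphocreatine kinase, 100 nM ovine-CRF; started with 1 mM ATP/[32P]ATP; [32P]cAMP separated on Dowex and alumina columns, [3H]cAMP recovery marker; n = 3.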
A general note: cAMP levels reflect the balance of adenylyl cyclase and phosphodiesterase activity.

Data set [6] has as its system Rattus norvegicus. Description: Anxiolytic-like activity in Sprague-Dawley rat assessed as decrease in latency to exit dark chamber at 10 mg/kg, po measured after 1 hr by defensive withdrawal test relative to control. Type of data set: functional. Further details: scale not given: the % may be the effect or the level left. The method, boiled down: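 Male Sprague-Dawley rats (180-300 g), individually housed; open field with cylindrical dark chamber; oral dosing in 0.25% Methocel 1 h before a 15 min session scored blind via video; latency to place all four paws in open field recorded, maximum 900 s; test doses 1.0, 3.0, 10, 30 mg/kg; positive control at 10 mg/kg; n = 12/dose; Kruskal-Wallis then Mann-Whitney U.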

Data set [7] has as its system Rattus norvegicus. Description: Anxiolytic-like activity in Sprague-Dawley rat assessed as increase in time spent in open arms at 18 mg/kg, po measured after 1 hr by elevated plus maze test. The data set is classed as functional, organism-based. Further details: dose 18 mg/kg. In outline:
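Group-housed male Sprague-Dawley rats (180-300 g) dosed po in 0.25% Methocel 1 h before elevated plus maze; arm entry defined as all four paws in arm; percent time in open arms scored; test doses 1.0, 3.0, 10, 30 mg/kg; positive control at 18 mg/kg; n = 13-15/dose; mean ± SEM, ANOVA then Fisher's LSD.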

Data set [8] concerns Rattus norvegicus. Description: Toxicity in Sprague-Dawley rat assessed as time spent on rotarod at 30 mg/kg, po after 1 hr by rotarod test. Type of data set: organism-based. Further details: dose 30 mg/kg, route oral. The note with it: in vivo. In outline: (§2)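 Male Sprague-Dawley rats received a single oral gavage dose of 30 mg/kg (free base weight) in 0.5% methocel–Tween-80 (99:1) or vehicle alone. Behaviour was assessed 1 h postdose, as time on the rotorod in seconds for the rotorod test and total distance travelled in cm for open-field locomotor activity. Values are mean ± SEM, n = 8 per group.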
For orientation: The rotarod test checks motor coordination on a turning rod.

Data set [9] concerns Rattus norvegicus. Description: Toxicity in Sprague-Dawley rat assessed as total distance traveled at 30 mg/kg, po after 1 hr by open-field locomotor activity test. The data set is classed as organism-based. Further details: dose 30 mg/kg, route oral. The conditions noted are these: in vivo. In outline:
as §2

The source made the active and inactive calls.

The term IC50 denotes the concentration that gives 50% inhibition. A word on the inhibition in vivo: it is the change of the read-out against control, counted positive when it falls.

As for `CCCN(CC1CC1)c1nc(C)nc2c(-c3ccc(OC)cc3C)c(C)nn12`, in [1], the IC50 was 1.96 nM.

`CCCN(CCC)c1nc(C)nc2c(-c3ccc(OC)cc3C)c(C)nn12` yielded an IC50 in data set [1] of 2.58 nM.

As for `CCN(CC)c1nc(C)nc2c(-c3ccc(OC)cc3C)c(C)nn12`, the IC50 in [1] amounted to 6.08 nM.

Compound `COCCN(CCOC)c1nc(C)nc2c(-c3cc(F)c(OC)cc3Cl)c(C)nn12` gave an IC50 in data set [1] of 1.18 nM.

On to `COCCN(CCOC)c1nc(C)nc2c(-c3c(C)cc(OC)cc3OC)c(C)nn12`, for which the IC50 in data set [1] stood at 7.96 nM.

`CCCN(C)c1nc(C)nc2c(-c3c(C)cc(OC)cc3OC)c(C)nn12` registered an IC50 in data set [1] of 6.48 nM.

As to `C=CCN(CC=C)c1nc(C)nc2c(-c3c(C)cc(OC)cc3OC)c(C)nn12`, in data set [1], the IC50 was 1 nM.

In turn, `CCCCN(CC)c1nc(C)nc2c(-c3c(C)cc(OC)cc3OC)c(C)nn12` came in with an IC50 in [1] of 1.72 nM.

On to `COc1ccc(-c2c(C)nn3c(NC4CCC4)nc(C)nc23)c(C)c1`, for which the IC50 in data set [1] was 24.6 nM.

`CCN(CC)c1nc(C)nc2c(-c3c(C)cc(OC)cc3OC)c(C)nn12`: the results for the inhibition in vivo at 5 mg/kg in the data set with Canis familiaris [2] and with Canis familiaris [3] were 56% and 30%, respectively. The compound also came in with an IC50 in data set [1] of 1.2 nM.

`CCN(CCC#N)c1nc(C)nc2c(-c3c(C)cc(OC)cc3OC)c(C)nn12` came in with an IC50 in data set [1] of 2.48 nM.

In the case of `COCCN(CC1CC1)c1nc(C)nc2c(-c3c(C)cc(OC)cc3OC)c(C)nn12`, the IC50 in [1] came out at 1.8 nM.

In data set [1], `COCCN(CCOC)c1nc(C)nc2c(-c3cc(OC)c(OC)cc3C)c(C)nn12` had an IC50 of 13.7 nM.

On to `CCC(CC)Nc1nc(C)nc2c(-c3cc(F)c(OC)cc3C)c(C)nn12`, for which the inhibition in vivo at 5 mg/kg in the data set with Canis familiaris [2] came to 81%; in the data set on Canis familiaris [3], 25%. For the same compound, in data set [1], the IC50 is 1.9 nM.

As to `CCN(CC)c1nc(C)nc2c(-c3ccc(OC)c(C)c3C)c(C)nn12`, in data set [1], the IC50 amounted to 38.6 nM.

H-DLTFHLLREMLEMAKAEQEAEQAALNRLLLEEA-NH2: the IC50 came to 2 nM in data set [4], 264 nM in [5] and 1.24 nM in [1].

Compound `CCN(CC)c1nc(C)nc2c(-c3cc(F)c(OC)cc3Cl)c(C)nn12` gave a half-inhibitory concentration (IC50) in [1] of 1.64 nM.

In the case of `CCCCN(CC)c1nc(C)nc2c(-c3c(C)cc(OC)cc3C)c(C)nn12`, the IC50 in data set [1] worked out at 4.22 nM.

Regarding `COCCN(CCOC)c1nc(C)nc2c(-c3cc(OC)c(OC)cc3Br)c(C)nn12`, the IC50 in [1] turned out to be 4.99 nM.

In data set [1], `CCCN(CCC#N)c1nc(C)nc2c(-c3ccc(OC)cc3C)c(C)nn12` registered an IC50 of 2.16 nM.

Take `CCN(CCOC)c1nc(C)nc2c(-c3c(C)cc(OC)cc3OC)c(C)nn12`: the inhibition in vivo at 5 mg/kg was 86% in the data set on Canis familiaris [2] and 54% in the data set with Canis familiaris [3]. The IC50 in [1] was found to be 1.78 nM.

In the case of `COCCN(CCOC)c1nc(C)nc2c(-c3c(C)cc(OC)cc3C)c(C)nn12`, the IC50 in data set [1] came out at 2.74 nM.

Turning to `COc1cc(C)c(-c2c(C)nn3c(NC4CCC4)nc(C)nc23)c(OC)c1`, the results for the inhibition in vivo at 5 mg/kg in the data set with Canis familiaris [2] and in the data set on Canis familiaris [3] were 52% and 46%, respectively. In [1], this compound showed a 50% inhibitory concentration (IC50) of 17.4 nM.

As for `CC[C@H](C)Nc1nc(C)nc2c(-c3c(C)cc(OC)cc3OC)c(C)nn12`, the results for the inhibition in vivo at 5 mg/kg in the data set on Canis familiaris [2] and in the data set on Canis familiaris [3] were 72% and 74%, respectively. The compound further came in with an IC50 in [1] of 2.9 nM.

Compound `CCC1CCCCN1c1nc(C)nc2c(-c3c(C)cc(OC)cc3OC)c(C)nn12` (centres undefined) showed an IC50 in data set [1] of 3.26 nM.

`COCC(COC)Nc1nc(C)nc2c(-c3ccc(Cl)cc3Cl)c(C)nn12` gave an IC50 in data set [1] of 4.2 nM. Moreover, the Activity in the data set on Rattus norvegicus [6] was determined as 52%. The result with Rattus norvegicus [7] was Active.

In data set [1], `CCOCC(COCC)Nc1nc(C)nc2c(-c3ccc(OC)cc3C)c(C)nn12` returned an IC50 of 19.3 nM.

`CCN(CC)c1nc(C)nc2c(-c3cc(OC)c(OC)cc3Br)c(C)nn12` gave an IC50 in data set [1] of 4.06 nM.

Consider `CCC(CC)Nc1nc(C)nc2c(-c3ccc(OC)c(C)c3C)c(C)nn12`, for which, in data set [1], the IC50 was determined as 11.3 nM.

With `CNC1=Nc2ccc(Cl)cc2C(c2ccccc2)=[N+]([O-])C1` [CHLORDIAZEPOXIDE], in the data set with Rattus norvegicus [8], the Time was 121 s. Besides, the Activity in the data set with Rattus norvegicus [9] was 2249 cm.

Compound `COc1ccc(-c2c(C)nn3c(N(CCC#N)C4CC4)nc(C)nc23)c(C)c1` registered an IC50 in data set [1] of 1.88 nM.

As to `CCC(CC)Nc1nc(C)nc2c(-c3cc(OC)c(OC)cc3Br)c(C)nn12`, in data set [1], the IC50 came out at 6.08 nM.

For `CCCC(C)Nc1nc(C)nc2c(-c3c(C)cc(OC)cc3OC)c(C)nn12` (centres undefined), the IC50 in [1] is 2.14 nM.

Take `COc1ccc(-c2c(C)nn3c(N4CCCC4)nc(C)nc23)c(C)c1`: the IC50 in [1] came to 80.7 nM.

Compound `COCCN(CCOC)c1nc(C)nc2c(-c3cc(OC)c(OC)cc3Cl)c(C)nn12` had an IC50 in data set [1] of 8 nM.

`COCCN(CCOC)c1nc(C)nc2c(-c3ccc(OC)cc3)c(C)nn12` showed an IC50 in data set [1] of 11.5 nM.

Consider `CCCCN(CC)c1nc(C)nc2c(-c3ccc(OC)cc3C)c(C)nn12`, for which, in data set [1], the IC50 was determined as 2.3 nM.

The compound `CCC(CC)Nc1nc(C)nc2c(-c3ccc(OC)cc3)c(C)nn12` showed an IC50 in data set [1] of 3.8 nM.

As for `COCC(COC)Nc1nc(C)nc2c(-c3ccc(OC)cc3C)c(C)nn12`, in data set [1], the IC50 was 9.7 nM.

In the case of `CCC(CC)Nc1nc(C)nc2c(-c3c(C)cc(OC)cc3OC)c(C)nn12`, the inhibition in vivo at 5 mg/kg with Canis familiaris [2] was 80%; with Canis familiaris [3] it was 56%. The IC50 in data set [1] came out at 5 nM.

With `CCCN(CCC)c1nc(C)nc2c(-c3c(C)cc(OC)cc3OC)c(C)nn12`, the IC50 in data set [1] amounted to 3.72 nM.

As to `C=CCN(C)c1nc(C)nc2c(-c3c(C)cc(OC)cc3OC)c(C)nn12`, the IC50 in [1] was 4.92 nM.

The record behind these values is ChEMBL document CHEMBL1138477, “8-(4-Methoxyphenyl)pyrazolo[1,5-a]-1,3,5-triazines: selective and centrally active corticotropin-releasing factor receptor-1 (CRF1) antagonists” (J Med Chem, 2009).
